Screens deposited in PubChem by SRMLSC.
bCat KO growth – beta-catenin-lacking colon tumor cell growth suppression | HCT116 beta-catenin knockout viability, CellTiter-Glo, 60 h; hits give low values | AID 818 | 1.5% of 140,000 active | viability, % at 10 µM;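 active = viability at or under a set limit, the compound median less 4 SD, cut at about 6% in these data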;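 note: 0% = Hyamine 1622 control at 20 µM and 100% = untreated cell control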
HUVEC inhibit – blocks proliferation of human endothelial cells; AID 648; HUVEC proliferation, CellTiter-Glo luminescence, 72 h; hits give low values; 1.1% of 86,000 active; viability, % at 10 µM (by protocol);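 active = viability at or below 30%; inactive = viability above 30%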;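 note: 100% = median luminescence of DMSO-only cell control wells on each plate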
H69AR growth 86K – growth inhibitors of human H69AR lung tumor cells; viability, % at 10 µM; 6% of 85,000 active; H69AR lung tumor viability, ATP luminescence, 72 h; hits give low values; AID 598;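 active = viability at or below 40%; inactive = viability above 40%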;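 note: multidrug resistant small cell line overexpressing MRP-1 efflux transporter; 100% = mean luminescence of untreated control wells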
PTEN del growth – PTEN-deleted cell growth suppression; HCT116 PTEN-null viability, CellTiter-Glo, 60 h; hits give low values; AID 827; viability, % at 10 µM; 1.2% of 140,000 active;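 active = viability at or below a set limit, 4 SD under the median of all tested compounds, cut at about 3.7% in these data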;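 note: PTEN knockout HCT116 line with beta catenin targeted HCT116 as companion control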
Fibroblast inh – blocks proliferation of human lung fibroblasts | 1.1% of 85,000 active | LL 47 human lung fibroblast viability, ATP luminescence; hits give low values | viability, % at 10 µM;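 active = viability at or below 50% in the single dose screen; inactive = viability above 50%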;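 note: compound exposure lasted 72 h before the ATP readout; 100% = median luminescence of untreated cell-only wells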
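Test system: LL 47 human lung fibroblasts; Quantity: 1,150 cells/well; Buffer or medium: IMEM plus 15% FBS; Dosing: tenfold compound dosing solution, DMSO at 0.1%; Timing: overnight cell rest, 72 h compound treatment at 37 °C; Detection: ATP-based CellTiter-Glo luminescent readout; Read-out basis: viability percentage against median untreated-cell control; Controls: cell-only wells, no compound.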
* marks the source's active call; other numbers are inactive results; . = not tested or not shown. This is one part of a sample in which hits are shown more often than they occur.

SMILES	bCat KO growth	HUVEC inhibit	H69AR growth 86K	PTEN del growth	Fibroblast inh
Cn1c(=O)cc(OCC(=O)NCCCN2CCN(c3cccc(Cl)c3)CC2)c2ccccc21	13	75	49	16	82
CC(C)(C)c1ccc(C(=O)NCCCN2CCN(CCCNC(=O)c3ccc(C(C)(C)C)cc3)CC2)cc1	1.3*	.	.	1.8*	.
Cc1ccc(-c2nc(NCc3ccco3)c3ccccc3n2)cc1	74	.	.	74	.
O=C(Nc1ccc(OC(F)F)cc1)Nc1cccc(C(F)(F)F)c1	2.3*	31	3.7*	3.1*	38*
CCOc1ccc(-c2nnn(CC(=O)Nc3ccccc3OC)n2)cc1OCC	116	42	11*	99	78
COC(=O)CSC1=C(C#N)C(c2ccccc2)CC(=O)N1 (stereo unspecified)	69	83	41	63	93
Cc1cccc(Nc2nc(-c3ccccn3)cs2)n1	17	60	3.9*	20	69
O=C1C2C3C=CC(C3)C2C(=O)N1CC1CCCO1 (stereo unspecified)	128	92	97	107	103
Cc1ccc(C)c(NC2=C(Cl)C(=O)OC2OC(=O)c2ccco2)c1 (stereo unspecified)	76	79	9.4*	72	91
Cc1cccc(Cn2ncc(Cl)c(Cl)c2=O)c1	2.2*	.	.	2.2*	.
Cc1ccc(N=C2NC(=O)CS2)cc1	90	89	97	101	104
Cc1ccc(C)c(S(=O)(=O)NCc2ccc(C(=O)N3CCCCCC3)cc2)c1	95	.	.	90	.
Cc1cc(C)n(-c2ccc3cccc(NS(C)(=O)=O)c3n2)n1	3.6*	23*	21*	5	26*
CC(=O)Nc1ccc(S(=O)(=O)N2CCN(c3nc(NC4CCCC4)c4ccccc4n3)CC2)cc1	1.5*	11*	1.4*	1.5*	85
O=C(Nc1sc2c(c1C(=O)O)CCC2)c1ccco1	103	.	.	104	.
CCOC(=O)/C(=N\Nc1ccccc1)c1csc(Nc2ccc(C)cc2)n1	42	25*	3.3*	34	79
COc1cc2c(N3CCOCC3)cc(O)c(CC(=O)Nc3ccccc3)c2cc1OC	99	86	82	104	48*
C#CCN1C(=O)C(O)(CC(=O)c2ccc3c(c2)OCCO3)c2ccccc21 (stereo unspecified)	91	81	35*	51	100
Cc1oc2c(c1C(=O)N1CCC(C)CC1)C(=O)c1ccccc1C2=O	1.6*	.	.	1.5*	.
COc1ccc(Oc2ccc3c(C(F)(F)F)cc(C(F)(F)F)nc3n2)cc1	94	.	.	78	.
CCN(c1ccccc1)S(=O)(=O)c1ccc(N)c(OC)c1	24	55	17*	27	72
COC(=O)C(C)Sc1nc2c([nH]c3ccccc32)c(=O)n1C (stereo unspecified)	46	82	39*	39	99
Cc1cc(N(C(=O)c2ccco2)C(C(=O)NC2CCCCC2)c2ccccc2)ccc1-n1cnnn1 (stereo unspecified)	73	99	39*	84	88
CC1=C(n2nnc([N+](=O)[O-])n2)C(c2cccnc2)C(C#N)=C(N)O1 (stereo unspecified)	54	.	.	61	.
CCOc1ccc2[nH]c(=O)c(CN(Cc3cccs3)Cc3nnnn3C(C)(C)C)cc2c1	33	69	7.3*	23	67
SMILES	bCat KO growth	HUVEC inhibit	H69AR growth 86K	PTEN del growth	Fibroblast inh
CCOC(=O)N1CCC(N2CCN(S(=O)(=O)c3ccc(Cl)cc3)CC2)CC1	84	100	27*	87	98
CC(CN1CCOCC1)OC(=O)c1ccc(Br)cc1 (stereo unspecified)	2.8*	49	0.6*	2.4*	6.3*
COC(CN(C(=O)CCl)C(C(=O)NC1CCCCC1)c1ccc(C)cc1)OC (stereo unspecified)	74	.	.	70	.
C=CCn1c(SCC(=O)N2CCc3ccccc3C2)nc2ccccc2c1=O	102	.	.	81	.
Cc1cc(C(=O)CN2CCCC(C)C2)c(C)n1-c1ccc(F)cc1 (stereo unspecified)	94	.	.	98	.
COc1ccc(OC(=O)CN2C(=O)C3C4CCC(C4)C3C2=O)cc1 (stereo unspecified)	95	.	.	93	.
O=C(CSc1ccc2c(c1)OCCO2)NC(=O)Cc1ccccc1	90	.	.	86	.
